# Measured values published in ChEMBL document CHEMBL1157514, “3-Alkenyl-2-azetidinones as fatty acid amide hydrolase inhibitors” (Bioorg Med Chem Lett, 2008).
# Activity calls are given as the source filed them. The rule behind the calls is not given here.
# Assays:
# [1] = target: T1, Monoglyceride lipase (Homo sapiens) (UniProt Q99685); test: Inhibition of human MGL expressed in Escherichia coli at 1 mM
# T1 sequence (whole entry): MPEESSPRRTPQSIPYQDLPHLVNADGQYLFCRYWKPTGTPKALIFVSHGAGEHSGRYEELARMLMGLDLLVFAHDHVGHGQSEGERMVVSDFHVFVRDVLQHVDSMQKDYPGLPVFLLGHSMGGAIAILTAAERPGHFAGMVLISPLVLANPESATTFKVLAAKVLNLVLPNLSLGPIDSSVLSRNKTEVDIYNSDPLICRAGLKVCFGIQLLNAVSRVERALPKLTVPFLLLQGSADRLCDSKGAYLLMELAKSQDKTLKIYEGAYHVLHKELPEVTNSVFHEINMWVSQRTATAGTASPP
# In short: (§1)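 Human MGL expressed in E. coli was run in Tris-HCl pH 8 with [3H]-oleoylglycerol (50,000 dpm; 10 µM final) as substrate. Otherwise the radiometric hydrolysis protocol was similar: compound or DMSO, chloroform–methanol quench, scintillation counting of the aqueous phase, and subtraction of buffer-only blanks.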
# [2] = target: T2, Fatty-acid amide hydrolase 1 (Homo sapiens, UniProt O00519); test: Inhibition of human FAAH expressed in Escherichia coli
# T2 sequence (O00519 whole entry): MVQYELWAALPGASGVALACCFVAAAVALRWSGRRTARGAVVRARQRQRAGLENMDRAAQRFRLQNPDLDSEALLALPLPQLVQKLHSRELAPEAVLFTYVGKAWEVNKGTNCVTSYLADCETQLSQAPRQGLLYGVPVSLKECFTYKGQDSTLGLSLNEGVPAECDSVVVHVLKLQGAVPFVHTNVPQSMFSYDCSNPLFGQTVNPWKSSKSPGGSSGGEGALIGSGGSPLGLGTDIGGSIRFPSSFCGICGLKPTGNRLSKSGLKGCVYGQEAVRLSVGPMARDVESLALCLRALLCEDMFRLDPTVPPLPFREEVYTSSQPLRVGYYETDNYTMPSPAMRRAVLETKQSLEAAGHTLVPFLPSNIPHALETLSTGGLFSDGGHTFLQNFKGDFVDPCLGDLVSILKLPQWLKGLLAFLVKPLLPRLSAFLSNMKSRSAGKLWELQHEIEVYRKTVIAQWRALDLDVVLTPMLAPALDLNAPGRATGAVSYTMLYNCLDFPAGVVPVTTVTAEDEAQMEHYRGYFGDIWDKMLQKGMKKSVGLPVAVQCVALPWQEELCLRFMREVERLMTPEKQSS
# In short: (§2)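 Human FAAH expressed in E. coli, in Tris-HCl pH 7.4, was added on ice to compound or DMSO. [3H]-AEA was added (50,000 dpm; 2 µM final) in Tris-HCl with 0.1% BSA, then incubated 10 min at 37 °C. The reaction was stopped on ice with cold MeOH–CHCl3 (1:1) and centrifuged. [3H]-ethanolamine in the aqueous phase was counted by liquid scintillation, with no-enzyme blanks subtracted.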
# [3] = target: T3, Fatty-acid amide hydrolase 1 (Homo sapiens) (UniProt O00519); test: Inhibition of human FAAH expressed in Escherichia coli at 1 mM; in short: as §2
# T3 sequence (whole entry): T2 sequence (O00519 whole entry)
# [4] = target: T4, Pancreatic elastase (Sus scrofa) (UniProt P08419+P00772); test: Inhibition of pig pancreatic elastase at 0.1 mM; format: protein assay
# [5] = target: T5, Monoglyceride lipase (Homo sapiens, UniProt Q99685); test: Inhibition of human MGL expressed in Escherichia coli; in short: as §1
# T5 sequence (Q99685 whole entry): T1 sequence (whole entry)
# [6] = target: T4, Pancreatic elastase (Sus scrofa); test: Inhibition of pig pancreatic elastase at 5 mM; format: protein assay
# [7] = target: T4, Pancreatic elastase (Sus scrofa); test: Inhibition of pig pancreatic elastase at 10 mM; format: protein assay
# [8] = organism: Homo sapiens; test: Selectivity ratio of IC50 for human FAAH over IC50 for human MGL
# [9] = target: T4, Pancreatic elastase (Sus scrofa); test: Inhibition of pig pancreatic elastase at 2.5 mM; format: protein assay
# [10] = target: T4, Pancreatic elastase (Sus scrofa); test: Inhibition of pig pancreatic elastase at 100 uM; format: protein assay
# [11] = Inhibition of penicillin-binding protein R39 assessed as residual activity
# In short: (§3)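 Compound (100 µM) was incubated with PBP (0.8–2.5 µM) for 16 h at 30 °C in 50 mM sodium phosphate pH 7 with 5% DMF; PBP2a and PBP5 also had 0.5 M NaCl. Free PBP was then labelled with 25 µM fluorescein-ampicillin for 45 min and the reaction stopped with SDS-PAGE loading buffer. Gel fluorescence was quantified, background subtracted, and residual activity given as % of initial (triplicate).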
# [12] = Inhibition of penicillin-binding protein 2x assessed as residual activity; in short: as §3
# [13] = Inhibition of penicillin-binding protein 2a assessed as residual activity at 100 uM after 16 hrs by SDS-PAGE; in short: as §3
# [14] = Inhibition of penicillin-binding protein 5 assessed as residual activity at 100 uM after 16 hrs by SDS-PAGE; in short: as §3
Structure (SMILES),inhibition [1] [%],IC50 [2] [µM],inhibition [3] [%],further results
C=CCCCC1(CCCC=C)CNC1=O,36.3,259,80.5,–
C=CCCCC1(CCCC=C)CN([Si](C)(C)C(C)(C)C)C1=O,10.3,–,25.2,–
C=CCCC(=O)N1CC(CCC=C)C1=O (racemic),58.1,21.9,103,Activity [4]: inactive; IC50 [5]: 817 µM; Activity [6]: inactive; Activity [7]: inactive; Ratio IC50 [8]: 37; Activity [9]: inactive
C=CCCC(=O)N1CC(CC=C)C1=O (racemic),46.4,61.8,96.5,Activity [10]: Active; Activity [11]: 73%; Activity [12]: 108%; Activity [13]: 87%; Activity [14]: 104%
C=CCCCC1CN(C(=O)CCC=C)C1=O (racemic),62.1,4.5,101,Activity [4]: inactive; IC50 [5]: 657 µM; Activity [6]: inactive; Activity [7]: inactive; Ratio IC50 [8]: 146; Activity [9]: inactive
C=CCC1CN([Si](C)(C)C(C)(C)C)C1=O (racemic),77.5,–,43.6,–
C=CCC1CNC1=O (racemic),15.6,–,56.6,–
C=CCCC1CN([Si](C)(C)C(C)(C)C)C1=O (racemic),69.9,–,49.5,–
C=CCCC1CNC1=O (racemic),8.1,–,48,–
C=CCCCC1CN([Si](C)(C)C(C)(C)C)C1=O (racemic),54.9,–,76.9,–
C=CCCCC1CNC1=O (racemic),54.9,–,80.9,–
